Results on 24 compounds are retold here after ChEMBL document CHEMBL1121965, “Nonsteroidal estrogens: synthesis and estrogen receptor binding affinity of derivatives of (3R*,4S*)-3,4-bis(4-hydroxyphenyl)hexane (hexestrol) and (2R*,3S*)-2,3-bis(4-hydroxyphenyl)pentane (norhexestrol) functionalized on the side chain” (J Med Chem, 1982).

This assay concerns the target Estrogen receptor (Ovis aries) (UniProt P49885+Q9TU15). Kind of assay: The ratio of association constant for estrogen receptor using [3H]estradiol as a tracer, relative to estradiol. Format: protein assay. Put shortly:
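Competitive binding: lamb uterine cytosol supplied estrogen receptor, [3H]estradiol served as tracer, and free tracer was removed from bound by charcoal-dextran adsorption. Relative association constants were expressed against estradiol set at 100.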

As to `CCCCCNC(=O)[C@@H](c1ccc(O)cc1)[C@H](CC)c1ccc(O)cc1`, the RAC was 0.29.
The figure for `CC[C@H](c1ccc(O)cc1)[C@@H](CC(C)=O)c1ccc(O)cc1` is 21; for `CCCCC(=O)[C@@H](c1ccc(O)cc1)[C@H](CC)c1ccc(O)cc1` it is 81; for `CCC(c1ccc(O)cc1)C(CCI)c1ccc(O)cc1` (centres undefined) it is 60.
Regarding `CC[C@H](c1ccc(O)cc1)[C@@H](CC(=O)C[N+]#N)c1ccc(O)cc1`, the RAC was 2.8.
The result for `CC[C@H](c1ccc(O)cc1)[C@@H](C(=O)C[N+]#N)c1ccc(O)cc1` reads 10.9.
For `CC[C@H](c1ccc(O)cc1)[C@@H](CF)c1ccc(O)cc1`, the RAC amounted to 129.
Consider `CCCCCNC(=O)C[C@@H](c1ccc(O)cc1)[C@H](CC)c1ccc(O)cc1`, for which the RAC was 0.15.
Turning to `CCC(c1ccc(O)cc1)C(CCF)c1ccc(O)cc1` (centres undefined), the RAC stood at 129.
The result for `CC[C@H](c1ccc(O)cc1)[C@@H](CC(=O)OC)c1ccc(O)cc1` reads 19.
Turning to `CC[C@H](c1ccc(O)cc1)[C@@H](CO)c1ccc(O)cc1`, the RAC was 8.9.
`CCCCCOC(=O)CC(c1ccc(O)cc1)C(CC)c1ccc(O)cc1` (centres undefined): the RAC amounted to 3.8.
With `CC[C@H](c1ccc(O)cc1)[C@@H](CBr)c1ccc(O)cc1`, the RAC worked out at 150.
Consider `CCC(c1ccc(O)cc1)C(CCO)c1ccc(O)cc1` (centres undefined), for which the RAC was determined as 15.
Take `CC[C@H](c1ccc(O)cc1)[C@@H](CC)c1ccc(O)cc1`: the RAC stood at 300.
The figure for `CCC(c1ccc(O)cc1)C(C(=O)OC)c1ccc(O)cc1` (centres undefined) is 70; for `CCCCC(=O)C[C@@H](c1ccc(O)cc1)[C@H](CC)c1ccc(O)cc1` it is 9.4.
With `CCCCCOC(=O)C(c1ccc(O)cc1)C(CC)c1ccc(O)cc1` (centres undefined), the RAC was 61.
On to `CC[C@H](c1ccc(O)cc1)[C@@H](C(N)=O)c1ccc(O)cc1`, for which the RAC was 0.2.
With `CC[C@H](c1ccc(O)cc1)[C@@H](C(C)=O)c1ccc(O)cc1`, the RAC was 58.
Regarding `CCC(c1ccc(O)cc1)C(CCBr)c1ccc(O)cc1` (centres undefined), the RAC is 71.
Turning to `CC[C@H](c1ccc(O)cc1)[C@@H](CI)c1ccc(O)cc1`, the RAC came out at 127.
The result for `CC[C@H](c1ccc(O)cc1)[C@@H](CC(N)=O)c1ccc(O)cc1` reads 0.09.
As to `CC[C@H](c1ccc(O)cc1)[C@@H](C)c1ccc(O)cc1`, the RAC worked out at 137.
